This sample holds only a part of the variants without activity.

To fix the notation:
B1: tRNA (parent)
chain: GUUCCGUUGGCGUAAUGGUAACGCGUCUCCCUCCUAAGGAGAAGACUGCGGGUUCGAGUCCCGUACGGAACG

The variants in this data set derive from B1. Nature of the data set: yeast fitness relative to wild type (ratio to wild type); higher = fitter; tRNA-Arg(CCU), competitive growth, 37 C, YPD. The gist of the method: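 Amplicons of the tRNA-Arg(CCU) gene were sequenced, 100-nucleotide paired-end, from the start population and from each end population of a pooled yeast competition. The competition, in six parallel replicates, lasted 24 hours in YPD at 37°C. Fitness relative to wild type was calculated from changes in genotype frequencies. Genotypes had to have ≥ 100 starting reads, and estimates < 0.5 were set to 0.5.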
Turning to C46A, the yeast fitness stood at 0.999. For C11G G67C, the yeast fitness came to 0.581. As for C5U C22U A45G, the yeast fitness came to 0.666. The same measure for A21U A37G: 0.664. Take C55A C61G: the yeast fitness was no more than 0.5. The same measure for G10C A14C A15G U64G: no more than 0.5.

For the variant C30G C34U C49G, the yeast fitness came out at 0.615. Consider C49U G51C U64C G68A, for which the yeast fitness was no more than 0.5. For C61G G68U, the yeast fitness came to 0.558. The same measure for C11U A14G C29U G39A: no more than 0.5; for U3G U7C A40U: 0.502; for A15G A43G A57U: 0.793.

With U2C U19A C30U G38C, the yeast fitness came out at 0.54.

Regarding U7C C31A U35G A42G, the yeast fitness stood at 0.591. The same measure for C4U A21G C46A A70U: 0.76; for A40G U54A: 0.551. Consider U13A A42G U47A, for which the yeast fitness worked out at 0.542.

On to C11G C24G, for which the yeast fitness was no more than 0.5.

In the case of U3A G12A A14U C46A, the yeast fitness was no more than 0.5. Turning to C60G G63A A65U C66U, the yeast fitness was no more than 0.5. With U3C C11A A21G U28C U32G, the yeast fitness was no more than 0.5. For the variant U16C A70G, the yeast fitness was found to be 0.945.

For the variant U8C C24G U26C, the yeast fitness was no more than 0.5.

Take C33U U35C C61U: the yeast fitness is 0.555. The same measure for U16A A36G G51A U64C A65G: no more than 0.5; for C27G C33A U47A: no more than 0.5. Consider A21C A69U, for which the yeast fitness came out at 0.827. Take U32C A40C G48C: the yeast fitness was no more than 0.5. Turning to G9C U16G A65U, the yeast fitness was no more than 0.5. For C5A C22G A37C A40C, the yeast fitness is 0.736. Regarding G12A A36G, the yeast fitness was found to be 0.906. With C22A C29G C62A A69U, the yeast fitness is no more than 0.5. The same measure for A37C C60G C66G A70G: no more than 0.5; for G52A A69U: 0.853; for U3C C27G C49G: no more than 0.5. Turning to U2C A14C A40C, the yeast fitness was no more than 0.5. The same measure for G17C G39A: 0.665; for U19C C22U: 0.895.

In the case of A43C G63C G67A, the yeast fitness was no more than 0.5. For U26A C61A, the yeast fitness amounted to 0.656. In the case of G9A G10C G25C C33U, the yeast fitness is no more than 0.5.

As for U8A C31U, the yeast fitness is 0.631. For C27G A42G U64C, the yeast fitness was no more than 0.5. For C4U G18C C24U C61G, the yeast fitness was no more than 0.5. As to U8G A57G C60A, the yeast fitness was no more than 0.5. On to A15C U26C G48C, for which the yeast fitness was no more than 0.5. The same measure for C5U U13C A20U A37C G44C: no more than 0.5; for C4G A20G C27G C29G C55A A57U A69U: 0.629; for A43U G56A: 0.96.

In the case of C5U A20G A37G, the yeast fitness amounted to 0.524. Regarding C4A A21G A65U, the yeast fitness is 0.668. For G17C U32A C66U A70G, the yeast fitness was no more than 0.5.

Consider C61U G67C, for which the yeast fitness is 0.892. As for U2C C34U C46A, the yeast fitness was no more than 0.5.

For the variant U7C G51A, the yeast fitness is 0.856. For the variant C11U U26G A43C U53C C66U A70C, the yeast fitness turned out to be 0.504. As for C5A G25A G58C C66U, the yeast fitness is no more than 0.5.

Consider U7C A36C C61G C66U A69U, for which the yeast fitness was no more than 0.5. The same measure for C22A G52C: 0.665; for U32C A37C C49G A57G: no more than 0.5; for U13A C33U A42G G52C A65G: no more than 0.5.

For C11A C31U A69C A70G, the yeast fitness was no more than 0.5.

As to U26A U59A, the yeast fitness was found to be 0.822. The same measure for U7A A45U: 0.672; for A14U C22U A40U G44C: no more than 0.5. Regarding U3C G23A, the yeast fitness turned out to be 0.701.

As to C5A A43C, the yeast fitness was determined as 0.987. With U2A G9C U16G C24U G68C, the yeast fitness is no more than 0.5. For G23C A45C, the yeast fitness was determined as 0.554. With C11A C22U C24G C30G, the yeast fitness is no more than 0.5. As for A40C G51A U54A, the yeast fitness was no more than 0.5. The same measure for G12A U28G C30U C61A A69U: 0.679; for C5U U28A C34U C61U: no more than 0.5; for C27A C46U A70U: 0.733. As to A20C C30G U35C C60A, the yeast fitness was no more than 0.5. In the case of U2C C11A U32C, the yeast fitness is no more than 0.5. Take U28A C30A: the yeast fitness came to 0.759. On to U7G C62G A69G, for which the yeast fitness is no more than 0.5. Regarding C4A G25A C29A A37G G50C U59A, the yeast fitness was no more than 0.5. Regarding U3A A37G G41A, the yeast fitness is no more than 0.5. A43U C60G C62U: the yeast fitness worked out at 0.839.

As to C4G U13C A15G G48A C61A, the yeast fitness was 0.672. On to C11U C31G A45C, for which the yeast fitness was no more than 0.5. As for C11G C46U G51A, the yeast fitness was determined as 0.649.

With C11G C27U U28A G52A C55U, the yeast fitness is no more than 0.5. Turning to C27A C33A A42U, the yeast fitness is 0.619. The same measure for G17A U35G G48C: 0.502; for C11G C24U A69C: no more than 0.5. For the variant G6A C27A A36G, the yeast fitness was no more than 0.5.

As for C30G C34G A37G, the yeast fitness was determined as 0.811.

In the case of U3G A14U C29U A37G G51A, the yeast fitness is no more than 0.5.

As for C11G G17A C62G, the yeast fitness is no more than 0.5. Consider C11A A36C A43G G50C, for which the yeast fitness was no more than 0.5. On to C27G U28A A65U A70U, for which the yeast fitness came out at 0.558.

Regarding C27G G38A G67U, the yeast fitness was no more than 0.5.

As for A37C G51A G67A, the yeast fitness amounted to 0.584. C5A U13G C34G A45U: the yeast fitness was 0.619. U3G U26A U28G A45C U54C G67A A69U: the yeast fitness was no more than 0.5. The same measure for C27A U59A: 0.876; for A15U C24G A42C A43C: no more than 0.5. The same measure for U8A C34U A43U U59C: 0.619. Take A15C G58A C61A: the yeast fitness is no more than 0.5. Take U13A C27G A40G G41C A69U: the yeast fitness came out at 1.07. In the case of U32G C33G A65U, the yeast fitness is no more than 0.5. Consider U7C U26G A36C G50C, for which the yeast fitness is 0.781. As to G9A U13C C29G, the yeast fitness is no more than 0.5.

Turning to G25A U28G, the yeast fitness is 0.762. As for C5A C22A C24A U26C, the yeast fitness is no more than 0.5.

Regarding C34U U35C A70C, the yeast fitness was no more than 0.5.

C4G C60G C61U: the yeast fitness is no more than 0.5. As to A15G C30U G52A A70U, the yeast fitness stood at 0.581. Consider C4U G17C C22U A37C, for which the yeast fitness was no more than 0.5.

Take A14G G52A G56C A65G: the yeast fitness is no more than 0.5. With U13C A45U G63C, the yeast fitness is no more than 0.5. As for U7A G12A A20G G23A U26G, the yeast fitness was no more than 0.5. Turning to C62U A69G, the yeast fitness was 0.918. In the case of U2G C31G A57U, the yeast fitness is no more than 0.5. Consider C24G U28C U32G A69G, for which the yeast fitness is no more than 0.5. The same measure for C5U A37C C46U U53C A69C: no more than 0.5.

As for C29G A36U, the yeast fitness was determined as 0.569. For C4A G23C C61A C62U C66U, the yeast fitness was no more than 0.5. G12C A57U: the yeast fitness was determined as 0.663. The same measure for A15U G17A: 0.707. The same measure for C31G C34U A42U: 0.612; for C29A G56A: 0.794; for G23A C29G: 0.625.

Regarding C5G A14U G67A, the yeast fitness amounted to 0.612. With U35C U47G C62U A65U, the yeast fitness was no more than 0.5. Consider C5A U32A A36C A70G, for which the yeast fitness is no more than 0.5. As for C4U A21U C66A, the yeast fitness is no more than 0.5. For the variant U16A C49G A69U, the yeast fitness is no more than 0.5.

For the variant C31A A65C, the yeast fitness came out at 0.89. As for C11U A57C C60U G67C, the yeast fitness was 0.589. In the case of U8C C24A C46G G52C U59A, the yeast fitness is no more than 0.5. The same measure for C11G U16A A21G C24U: no more than 0.5; for C5U C61U: 0.971; for U2G C11U A45C U53G A65G: no more than 0.5.

As for C5G U35A G51A, the yeast fitness is no more than 0.5.

With A20G U28C C49A, the yeast fitness was no more than 0.5.

Take C29G C49G G50C A69U A70C: the yeast fitness was no more than 0.5. The same measure for C4A C11G C31U G38C: 0.552.

For the variant C11A C24G C30G G56A, the yeast fitness was no more than 0.5.

U2C C49G: the yeast fitness was determined as 0.798. For C27A G38C G68U, the yeast fitness was no more than 0.5. With C22U G38C, the yeast fitness was determined as 0.747. As for A40C A65G, the yeast fitness is 0.924. For C4A C29U, the yeast fitness worked out at 0.763. Turning to C4A C5G G50A U53A C60U G63C, the yeast fitness is 0.614.

In the case of G10C A15C C46U, the yeast fitness is no more than 0.5.

C24G G25C C30G U32C A57G: the yeast fitness was no more than 0.5. For the variant C5A G18A A69U, the yeast fitness was no more than 0.5. The same measure for U8A C29G C60U G67A A69U: no more than 0.5; for U8A C11A: 0.674; for U8G U19C C46A: 0.853. Regarding A20C A21U C27G A42U A70G, the yeast fitness is no more than 0.5. The same measure for U28G G50C A57U C62A: 0.619; for G6C G12A C30G A36U A42C: no more than 0.5; for U3C A37U G52A A57C C60A: no more than 0.5. As for C5A C11G A57G, the yeast fitness is no more than 0.5. For U3G C5U U32C G41C, the yeast fitness was no more than 0.5.

On to A20G G58A, for which the yeast fitness was determined as 0.97.

Consider U2A C24U C30U C34U G52A, for which the yeast fitness was no more than 0.5. As to A20U C60G G67A, the yeast fitness is no more than 0.5. For the variant U2A C4G A14U C60A, the yeast fitness was no more than 0.5. Consider C5A U32C, for which the yeast fitness turned out to be 0.928. On to G50A C66U A69C, for which the yeast fitness amounted to 0.531. The same measure for U2C G12A G18C C33U C60A: no more than 0.5.
